Compound activity as filed in PubChem.
OX1R antag-1 = antagonists of human orexin 1 receptor (OX1R) | OX1R-expressing cells, FRET antagonist read-out | inhibition, % at 6.6 µM | hit rate 1.8% among 330,000 | AID 485270, 2010; in the data active = inhibition mostly above about 38%, no sharp cut-off; inactive = mostly below about 40%;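 also: 0% = agonist challenge alone and 100% = reference antagonist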
Target sequence (O43613 whole entry, looked up): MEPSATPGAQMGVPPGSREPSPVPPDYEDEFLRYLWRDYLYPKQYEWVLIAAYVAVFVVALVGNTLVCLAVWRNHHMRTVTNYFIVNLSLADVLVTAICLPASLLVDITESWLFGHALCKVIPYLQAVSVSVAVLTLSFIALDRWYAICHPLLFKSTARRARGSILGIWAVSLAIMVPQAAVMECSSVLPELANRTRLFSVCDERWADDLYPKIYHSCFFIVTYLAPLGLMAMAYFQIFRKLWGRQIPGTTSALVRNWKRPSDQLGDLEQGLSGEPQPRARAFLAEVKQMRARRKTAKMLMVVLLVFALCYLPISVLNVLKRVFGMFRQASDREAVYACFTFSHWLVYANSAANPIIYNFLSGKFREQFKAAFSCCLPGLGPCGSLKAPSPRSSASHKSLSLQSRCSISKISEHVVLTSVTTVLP
CHO parental Ca = ATP-evoked calcium signal inhibitors, parental CHO, primary screen, counter-screen for OX1R antagonist project, cell-based, fluorescence, Fluo-8 calcium dye; parental CHO-K1, ATP-induced calcium, Fluo-8 fluorescence; inhibition, % at 5.6 µM; hit rate 0.63% among 330,000; AID 463079, 2010;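 active = inhibition above that plate's mean sample inhibition plus 3 SD, cut at about 26% in these data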;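 also: 0% = ATP-challenged DMSO wells and 100% = DMSO wells without ATP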
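Test system: untransfected parental CHO cell line. Compound: one dose, 5.6 µM nominal. Detection: intracellular calcium via Fluo-8 no-wash fluorescent dye. Measure: % inhibition. Benchmarks: ATP-challenged DMSO wells low, unchallenged DMSO wells high.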
GPR7 antagonist = GPR7 receptor antagonists, primary screen, cell-based, fluorescence, single concentration; Neuropeptides B/W receptor type 1 (Homo sapiens), P48145; GPR7-expressing cells, fluorescence antagonist assay; inhibition, % at 4.4 µM; hit rate 1.1% among 290,000; in the data active = inhibition above about 16%, passing the limit was not always enough;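 also: cells stimulated with the agonist NPW; 0% = agonist with vehicle and 100% = vehicle without agonist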
GalR3 antagonist = GalR3 antagonists in HEK293 cells, primary screen, cell-based, fluorescence readout; Galanin receptor type 3 (Homo sapiens), O60755; HEK293 GalR3-CNG cAMP membrane potential fluorescence; galR3 body fused to GalR1 C-terminus; inhibition, % at 3 µM; hit rate 0.44% among 360,000;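 active = inhibition above the screen-wide average plus 3 SD, cut at about 13% in these data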;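 also: forskolin and galanin both at EC90 stimulate the cells; cAMP rise reported by CNG channel membrane potential dye signal; 0% = forskolin plus galanin with DMSO and 100% = forskolin alone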
OX1R antag-2 = OX1R (HCRTR1) antagonists, primary screen, fluorescence, CHO/OX1R cells, Fluo-8 calcium, orexin A; Orexin/Hypocretin receptor type 1 (Homo sapiens), O43613; hit rate 0.43% among 330,000; Fluo-8 calcium fluorescence; inhibition, % at 5 µM;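 active = inhibition above its plate's threshold, mean inhibition of all tested compounds on the plate plus 3 SD, cut at about 37% in these data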;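 also: 0% = orexin A challenge wells and 100% = SB-334867-A antagonist wells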
* hit, by the source's call. Hits are enriched below; roughly 3.1% of the tested compounds scored in any of these assays.

For CN(C)CCNC(=O)Cn1ccc2cc(S(=O)(=O)N3CCCCCC3)ccc21 the results were OX1R antag-1 15, CHO parental Ca -13, GPR7 antagonist 1, GalR3 antagonist 1 and OX1R antag-2 -9.
For O=C(CSc1nnc(-c2ccccc2Cl)o1)Nc1ccccn1 the results were OX1R antag-1 29, CHO parental Ca -1, GPR7 antagonist -2, GalR3 antagonist -6 and OX1R antag-2 -5.
OC1CCC2CN3CCc4c([nH]c5ccccc45)C3CC2C1 (stereo not given) was read as GalR3 antagonist -6.
`CCNS(=O)(=O)c1ccc(NC(=S)NCc2ccco2)cc1` gave OX1R antag-1 11, CHO parental Ca 2, GPR7 antagonist 0, GalR3 antagonist 0 and OX1R antag-2 11.
`CCOc1cc(C)c(S(=O)(=O)Nc2ccc3cn[nH]c3c2)cc1C` gave OX1R antag-1 13, CHO parental Ca 48*, GPR7 antagonist -6 and OX1R antag-2 8.
For CC(=O)NNC(=S)NC(=O)c1ccc(C)cc1 the results were OX1R antag-1 21, CHO parental Ca 2, GPR7 antagonist -5, GalR3 antagonist -4 and OX1R antag-2 6.
`COc1ccc(NC(=O)c2sc(-c3ccccc3)nc2C)c(OC)c1` gave OX1R antag-1 43*, CHO parental Ca -38, GPR7 antagonist -20, GalR3 antagonist -7 and OX1R antag-2 -3.
For O=C(Nc1ccc2c(c1)OCO2)c1cnn2c1NC(c1ccco1)CC2C(F)(F)F (stereo not given) the results were OX1R antag-1 15, CHO parental Ca 47*, GPR7 antagonist -9, GalR3 antagonist 0 and OX1R antag-2 -18.
COc1ccccc1NCC(O)Cn1c2ccccc2c2ccccc21 (stereo not given) was read as OX1R antag-1 35, CHO parental Ca -11, GPR7 antagonist 6, GalR3 antagonist -5 and OX1R antag-2 -3.
`COc1ccc(C(=O)NNC(=S)NC(=O)C(C)(C)C)cc1` gave OX1R antag-1 5, CHO parental Ca 58*, GPR7 antagonist 16, GalR3 antagonist -8 and OX1R antag-2 62*.
CC(=O)Nc1ccc(NC(=O)c2csc([C@@H]3C[C@H](O)[C@@H](CO)O3)n2)cc1 was read as GalR3 antagonist -6.
COc1ccccc1CC1S/C(=N/N=C/c2ccco2)NC1=O (stereo not given) was read as OX1R antag-1 15, CHO parental Ca -19, GPR7 antagonist -11, GalR3 antagonist 0 and OX1R antag-2 -7.
`COc1cc(/C=C2/SC(=S)N(Cc3ccccc3)C2=O)ccc1O` gave OX1R antag-1 8, CHO parental Ca 33*, GPR7 antagonist -11, GalR3 antagonist -2 and OX1R antag-2 33.
Screening Cc1ccccc1CCNC(=O)Cn1ccc2cc(S(=O)(=O)N3CCCC3)ccc21 returned OX1R antag-1 46*, CHO parental Ca -16, GPR7 antagonist 4, GalR3 antagonist -3 and OX1R antag-2 16.
`CCn1c(=N)n(CC(=O)c2ccc(Br)s2)c2ccccc21` gave OX1R antag-1 31, CHO parental Ca -27, GPR7 antagonist 20*, GalR3 antagonist -10 and OX1R antag-2 -16.
`O=C1Nc2ccccc2C1(O)c1ccccc1` (stereo not given) gave OX1R antag-1 13, CHO parental Ca 0, GPR7 antagonist -11, GalR3 antagonist -2 and OX1R antag-2 -13.
`C=C1N(c2ccccc2)C(=O)OC1(C)C` gave OX1R antag-1 25, CHO parental Ca 2, GPR7 antagonist 10, GalR3 antagonist -2 and OX1R antag-2 9.
For COC(=O)C1=C(C)N(Cc2ccc(C(F)(F)F)cc2)C(=NCc2ccc(C(F)(F)F)cc2)NC1c1cccc(F)c1 (stereo not given) the results were GalR3 antagonist -5.
For CN(C)S(=O)(=O)Oc1cccc(C(=O)Nc2ccccc2Cl)c1 the results were OX1R antag-1 33, CHO parental Ca -21, GPR7 antagonist -1, GalR3 antagonist -5 and OX1R antag-2 -21.
